# Results: ChEMBL document CHEMBL1926661, “The arginine mimicking β-amino acid β³hPhe(3-H₂N-CH₂) as S1 ligand in cyclotheonamide-based β-tryptase inhibitors” (Bioorg Med Chem, 2011)
# What was measured:
# [1] = Inhibition of trypsin
# [2] = species: Homo sapiens; assay: Selectivity ratio of Ki for Trypsin to Ki for human beta-tryptase
# [3] = Inhibition of human mast cell tryptase-beta using chromogenic substrate
# [4] = molecular target: Prothrombin (Homo sapiens, UniProt P00734); assay: Inhibition of thrombin
# [5] = Metabolic stability in human serum assessed as compound remaining at 200 uM after 48 hrs by RP-HPLC analysis; type: ADME, cell-free; conditions: read-out: Stability
# In short: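 Compound at 200 μM incubated in undiluted human plasma or human serum at 37 °C for up to 48 h. At time points, samples were acidified with an equal volume of 0.1% TFA and centrifuged at 8000 × g for 10 min. Supernatants were analysed by C18 RP-HPLC using a linear H₂O/MeCN (0.1% TFA) gradient over 200 min to quantify remaining intact inhibitor.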
# [6] = molecular target: Kallikrein-1 (Homo sapiens, UniProt P06870); assay: Inhibition of tissue kallikrein
# Kallikrein-1, sequence (P06870 whole entry): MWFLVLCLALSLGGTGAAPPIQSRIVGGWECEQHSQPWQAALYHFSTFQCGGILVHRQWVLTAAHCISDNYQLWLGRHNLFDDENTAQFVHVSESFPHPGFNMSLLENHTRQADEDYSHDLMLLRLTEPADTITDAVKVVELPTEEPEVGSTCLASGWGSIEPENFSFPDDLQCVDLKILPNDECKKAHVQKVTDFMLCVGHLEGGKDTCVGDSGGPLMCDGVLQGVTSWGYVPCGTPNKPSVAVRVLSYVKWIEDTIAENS
# [7] = molecular target: Plasma kallikrein (Homo sapiens, UniProt P03952); assay: Inhibition of plasma kallikrein
# Plasma kallikrein, sequence (P03952 20-390 limits assumed): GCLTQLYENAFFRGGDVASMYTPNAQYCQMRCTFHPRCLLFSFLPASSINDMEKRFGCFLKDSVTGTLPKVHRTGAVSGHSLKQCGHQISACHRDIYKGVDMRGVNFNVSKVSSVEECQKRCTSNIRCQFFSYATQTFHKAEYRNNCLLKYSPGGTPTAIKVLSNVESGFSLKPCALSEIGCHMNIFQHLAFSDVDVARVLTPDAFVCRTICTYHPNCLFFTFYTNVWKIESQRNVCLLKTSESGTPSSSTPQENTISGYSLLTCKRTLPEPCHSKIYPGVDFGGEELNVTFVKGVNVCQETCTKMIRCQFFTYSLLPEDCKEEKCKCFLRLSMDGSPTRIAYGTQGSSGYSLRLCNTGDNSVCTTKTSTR
# Plasma kallikrein, sequence (P03952 391-638 limits assumed): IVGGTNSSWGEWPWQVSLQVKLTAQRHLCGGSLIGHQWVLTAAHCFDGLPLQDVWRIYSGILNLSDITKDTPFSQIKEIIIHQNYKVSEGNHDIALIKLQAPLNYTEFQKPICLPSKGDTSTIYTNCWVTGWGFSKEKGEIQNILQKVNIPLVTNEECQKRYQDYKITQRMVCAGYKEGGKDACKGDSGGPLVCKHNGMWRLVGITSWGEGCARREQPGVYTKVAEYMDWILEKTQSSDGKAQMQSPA
# [8] = molecular target: Coagulation factor X (Homo sapiens, UniProt P00742); assay: Inhibition of factor 10a
# Coagulation factor X, sequence (P00742 41-179 limits assumed): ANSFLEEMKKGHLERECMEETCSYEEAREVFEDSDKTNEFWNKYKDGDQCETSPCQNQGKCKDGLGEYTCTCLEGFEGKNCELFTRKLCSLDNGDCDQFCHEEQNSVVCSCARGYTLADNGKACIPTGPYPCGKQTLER
# Coagulation factor X, sequence (P00742 235-488 limits assumed): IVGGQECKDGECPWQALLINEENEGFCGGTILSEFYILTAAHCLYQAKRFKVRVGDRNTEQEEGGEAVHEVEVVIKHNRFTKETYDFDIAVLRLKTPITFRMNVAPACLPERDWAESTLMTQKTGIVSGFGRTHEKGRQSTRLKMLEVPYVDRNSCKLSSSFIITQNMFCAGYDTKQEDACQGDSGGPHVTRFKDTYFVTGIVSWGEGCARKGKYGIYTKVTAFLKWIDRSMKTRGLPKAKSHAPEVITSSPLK
# [9] = Inhibition of human beta-tryptase
# [10] = Inhibition of beta-tryptase
Structure (SMILES),Ki [1],Ratio Ki [2],Ki [4],"remaining at 48 h, 200 µM [5]",Ki [6],Ki [7],Ki [8],Ki [9],Ki [10],Ki [3]
CC[C@H](C)[C@H]1NC(=O)C[C@H](Cc2cccc(CN)c2)NC(=O)[C@@H]2CCCN2C(=O)[C@@H](NC(C)=O)CNC(=O)/C=C/[C@H](Cc2ccc(O)cc2)NC1=O,100 µM,170,680 µM,95%,1800 µM,3300 µM,310 µM,–,–,0.6 µM
CC[C@H](C)[C@H]1NC(=O)C[C@H](CCCCN)NC(=O)[C@@H]2CCCN2C(=O)[C@@H](NC(C)=O)CNC(=O)/C=C/[C@H](Cc2ccc(O)cc2)NC1=O,230 µM,0.6,–,–,–,–,–,380 µM,–,–
COC(=O)C(Cc1cccc(CN)c1)NC(C)=O (racemic),400 µM,–,–,–,–,–,–,–,14 µM,–

# The next compounds have a lower Ki [1] than those just listed; values first:
Ki [1],Ratio Ki [2],Ki [4],"remaining at 48 h, 200 µM [5]",Ki [6],Ki [7],Ki [8],Ki [9],Ki [10],Structure (SMILES),Ki [3]
10 µM,1400,–,–,–,–,–,0.007 µM,–,CC[C@H](C)[C@H]1NC(=O)C[C@H](CCCNC(=N)N)NC(=O)[C@@H]2CCCN2C(=O)[C@@H](NC(=O)CCCCCN)CNC(=O)/C=C/[C@H](Cc2ccc(O)cc2)NC1=O,–
50 µM,2000,330 µM,81%,1300 µM,2000 µM,360 µM,–,–,CC[C@H](C)[C@H]1NC(=O)C[C@H](Cc2cccc(CN)c2)NC(=O)[C@@H]2CCCN2C(=O)[C@@H](NC(=O)CCCCCN)CNC(=O)/C=C/[C@H](Cc2ccc(O)cc2)NC1=O,0.025 µM
30 µM,0.8,–,–,–,–,–,40 µM,–,CC[C@H](C)[C@H]1NC(=O)C[C@H](CCCNC(=N)N)NC(=O)[C@@H]2CCCN2C(=O)[C@@H](NC(C)=O)CNC(=O)/C=C/[C@H](Cc2ccc(O)cc2)NC1=O,–
